Bioassay records deposited in PubChem by several laboratories.
An excerpt weighted towards active compounds, which were near 9.5% of everything screened.
M1 antag: antagonists of rat M1 muscarinic receptor | P08482 | CHO-M1 cells, Fluo-4 calcium, ACh EC80 antagonist mode; stronger effect = lower value | B-score at 10 µM | 64,000 tested, 3.4% active | AID 628;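 active = calcium fluorescence response, raw or row-and-column corrected B-score, differing from the plate sample mean either way at a set confidence level, mostly lower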
M1 ag: activates the M1 muscarinic receptor; B-score at 10 µM; CHO-M1 cells, Fluo-4 calcium fluorescence, agonist mode; stronger effect = higher value; AID 626; 64,000 tested, 3% active;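 active = fluorescence rise, raw or as B-score row- and column-corrected plate score, outside the 99.7% band of its plate's samples, either direction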
HEK293 NFkB inh: inhibitors of the PMA/ionomycin-induced NF-kB reporter in HEK293 cells | 62,000 tested, 0.21% active | inhibition, % at 3 µM | HEK-293 NF-kB luciferase reporter, luminescence | AID 465;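 active = inhibition above the mean of all tested compounds plus 3 SD, cut at about 40% in these data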;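 also: 0% = stimulated DMSO wells and 100% = 10 µM reference inhibitor 5653914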
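Signal: luciferase luminescence; Material: HEK-293 cells with stable firefly luciferase reporter driven by four HIV NF-kB elements; Probe or stimulus: PMA with ionomycin; Replication: tested once; Times: 1 h compound pretreatment, then 16 h stimulation at 37 °C, 5% CO2; Benchmarks: DMSO and 10 µM reference inhibitor; Evaluation: per-plate % inhibition versus controls.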
Jurkat viability: cytotoxicity toward Jurkat cells; Jurkat E6.1 viability, ATP luminescence, 48 h; inhibition, % at 4 µM; 56,000 tested, 1.2% active;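 active = inhibition above the mean inhibition of all tested compounds plus 3 SD, cut at about 28% in these data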
D1 mod: D1 dopamine receptor (human) allosteric modulation; P21728; HEK293 D1, CRE-luciferase, dopamine EC30 potentiation; actives deviate in either direction; B-score at 10 µM; 58,000 tested, 5.9% active; AID 641;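 active = luminescence count or its row- and column-corrected plate score outside the 99.7% band of the plate's sample wells, on either side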
Htt clearance: compounds clearing mutant huntingtin protein; HeLa Exon1htt(103Q)mCFP, aggregate imaging; zero = plate's median compound well; inhibition, % at 1.5 µM; 47,000 tested, 0.42% active; AID 853;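 active = inhibition of aggregate fluorescence above about 70%, also judged a hit by eye on the cell image, limit read from the data, passing the limit was not always enough; inconclusive = no rule stated for this call; inactive = not judged a hit on image review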;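 also: cells exposed to compound for three days before fixation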
M1 ag confirm: confirmation of rat M1 muscarinic receptor agonists. CHO-M1 cells, Fluo-4 calcium fluorescence, agonist mode; actives lie on both sides. 1,700 tested, 19% active. shares compounds with M1 ag. fluorescence change (max-min) at 10 µM;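 active = fluorescence change differs from the solvent-only DMSO control mean at a set confidence level in both duplicate runs; inconclusive = differs from solvent-only control mean in just one of two runs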;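 also: an EC20 dose of acetylcholine follows compound addition during the same imaging run; raw fluorescence intensity difference in instrument units with no normalization to controls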
M4 agonist ctr: rat M4 muscarinic agonism, M1 counter-screen. fluorescence change (max-min) at 10 µM. 1,700 tested, 9% active. AID 1741. CHO M4/Gqi5 cells, Fluo-4 calcium fluorescence, agonist mode; actives lie on both sides. shares compounds with M1 ag;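 active = fluorescence change differing from the plate's solvent-only control wells at 99.7% confidence in both duplicates, whether higher or lower; inconclusive = differs from solvent controls in only one of two duplicates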
Target sequence (P08485 whole entry, looked up): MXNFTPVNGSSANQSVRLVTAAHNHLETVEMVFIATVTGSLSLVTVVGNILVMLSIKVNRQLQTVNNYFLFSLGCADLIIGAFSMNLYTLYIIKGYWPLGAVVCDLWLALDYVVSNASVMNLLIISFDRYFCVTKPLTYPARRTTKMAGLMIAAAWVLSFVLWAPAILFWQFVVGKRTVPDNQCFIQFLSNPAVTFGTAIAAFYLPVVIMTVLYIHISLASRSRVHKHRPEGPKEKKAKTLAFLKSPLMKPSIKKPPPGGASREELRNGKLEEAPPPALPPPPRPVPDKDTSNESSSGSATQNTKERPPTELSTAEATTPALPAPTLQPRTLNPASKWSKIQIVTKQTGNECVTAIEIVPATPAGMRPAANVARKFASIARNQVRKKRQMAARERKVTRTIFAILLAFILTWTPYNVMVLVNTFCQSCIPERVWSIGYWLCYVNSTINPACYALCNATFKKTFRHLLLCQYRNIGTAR
* marks the source's active call; other numbers are inactive results.

CCOC(=O)c1oc2cccc(O)c2c1C was read as Htt clearance -16.
For Clc1cccc(Cl)c1CO/N=C/c1c(-c2ccccc2)nc2n1CCS2 the results were Htt clearance 5.
CCOc1ccc2noc3c2c1C(=O)c1ccccc1-3 was read as M1 antag -9.6*, M1 ag 397*, HEK293 NFkB inh -1, Jurkat viability -1, D1 mod 3.6, M1 ag confirm 3216* and M4 agonist ctr 2874*.
CSC1=NCCN1C(=O)c1c(-c2ccccc2Cl)noc1C was read as M1 antag 0.2, M1 ag -0.15, HEK293 NFkB inh 5, Jurkat viability -1, D1 mod 0.019 and Htt clearance 60.
For CC1CCN(S(=O)(=O)c2ccc(Cl)cc2)CC1 the results were M1 antag -0.0098, M1 ag 0.6, HEK293 NFkB inh 16, Jurkat viability 9 and D1 mod 0.52.
COCCCn1c(=NC(=O)c2ccncc2)c(C#N)cc2c(=O)n3cccc(C)c3nc21 was read as M1 antag -1, M1 ag 129*, HEK293 NFkB inh 13, Jurkat viability 6, D1 mod 0.74, M1 ag confirm 469* and M4 agonist ctr 363*.
Screening O=C(O)c1cn(-c2ccccc2)nc1-c1cccnc1 returned M1 antag 0.56, M1 ag 0.94, HEK293 NFkB inh 10, Jurkat viability -3, D1 mod 0.17 and Htt clearance 37.
`N#Cc1nc(COc2ccccc2)oc1N1CCN(c2cccc(Cl)c2)CC1` gave M1 antag -0.0079, M1 ag 4.1*, HEK293 NFkB inh -14, Jurkat viability 0, D1 mod 0.48, Htt clearance 14, M1 ag confirm 122* and M4 agonist ctr inconclusive.
Screening CCC(=O)N(CC)c1nc(-c2ccc(OC)cc2)cs1 returned M1 antag 0.68, M1 ag 46*, HEK293 NFkB inh 5, Jurkat viability 3, Htt clearance 39, M1 ag confirm inconclusive and M4 agonist ctr -75*.
Screening CCOC(=O)c1ccc2c(c1)nc(COc1ccc3ccccc3c1)n2CC returned Htt clearance -63.
Screening O=C(NCCc1c[nH]c2ccccc12)c1cnc2sccn2c1=O returned M1 antag 1.1, M1 ag 3.2*, HEK293 NFkB inh -33, Jurkat viability 1, D1 mod -0.42, Htt clearance 50, M1 ag confirm -14 and M4 agonist ctr inconclusive.
For COc1ccc(C2C(C(=O)N3CCN(c4ccccc4F)CC3)c3ccccc3C(=O)N2C)cc1 (centres undefined) the results were M1 antag 0.085, M1 ag 4.9*, HEK293 NFkB inh 14, D1 mod -0.96, M1 ag confirm inconclusive and M4 agonist ctr inconclusive.
`O=C1C2CC=C(Cl)CC2C(=O)N1CC1Cc2ccccc2CO1` (centres undefined) gave M1 antag 0.43, M1 ag 2.2*, HEK293 NFkB inh 15, Jurkat viability 5, D1 mod 2.4, Htt clearance 15, M1 ag confirm 28 and M4 agonist ctr -18.
COC(=O)CSc1nc2cc(Cl)ccc2c(=O)n1C1CCCC1 was read as M1 antag -0.98, M1 ag 4.5, HEK293 NFkB inh 12, Jurkat viability 13, D1 mod -0.071 and Htt clearance 10.
Screening CN1CCc2c(sc3c2C(=O)NC(c2ccc(-c4cccc(Cl)c4)o2)N3)C1 (centres undefined) returned M1 antag -1.1, M1 ag 14*, HEK293 NFkB inh 7, Jurkat viability -2, M1 ag confirm 14 and M4 agonist ctr -14.
Screening COc1cccc(C2=CC(c3cccc(OC)c3OC(F)F)n3nnnc3N2)c1 (centres undefined) returned M1 antag 0.31, M1 ag -0.78, HEK293 NFkB inh -5, Jurkat viability 7, D1 mod 2.6 and Htt clearance -65.
